Data on 54 molecules can be found in ChEMBL document CHEMBL2057082, “Discovery of N-(4-methoxy-7-methylbenzo[d]thiazol-2-yl)isonicatinamide, ML293, as a novel, selective and brain penetrant positive allosteric modulator of the muscarinic 4 (M4) receptor” (Bioorg Med Chem Lett, 2012).

Active and inactive are the calls of the source. The calls are words filed in the database; no cut-off is given here.

For data set [1], the target named is T1, Muscarinic acetylcholine receptor M4 (Homo sapiens) (UniProt P08173).
T1 sequence (whole entry): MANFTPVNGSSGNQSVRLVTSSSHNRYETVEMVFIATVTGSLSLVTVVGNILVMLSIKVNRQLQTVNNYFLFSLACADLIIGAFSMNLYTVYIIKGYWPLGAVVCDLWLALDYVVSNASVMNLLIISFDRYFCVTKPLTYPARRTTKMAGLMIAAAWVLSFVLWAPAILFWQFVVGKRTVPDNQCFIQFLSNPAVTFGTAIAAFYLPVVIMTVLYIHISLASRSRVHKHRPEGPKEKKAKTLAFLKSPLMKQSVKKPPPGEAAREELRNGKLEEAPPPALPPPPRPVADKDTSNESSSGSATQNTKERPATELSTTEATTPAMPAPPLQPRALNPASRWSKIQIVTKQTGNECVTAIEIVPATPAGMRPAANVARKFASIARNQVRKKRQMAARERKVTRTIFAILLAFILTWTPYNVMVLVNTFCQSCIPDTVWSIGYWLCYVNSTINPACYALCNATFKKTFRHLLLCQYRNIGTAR
Briefly: (§1) Positive allosteric modulation of human M4 receptor expressed in CHO-K1 cells coexpressing Gqi5 assessed as potentiation of acetylcholine-mediated calcium mobilization incubated for 144 secs prior to acetylcholine addition by Fluo-4-AM staining. The data set is classed as functional, cell-based. The essentials:
(§2)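 hM4 stably cotransfected with chimeric Gqi5 in CHO-K1 cells. Cells plated overnight at 37 °C, loaded with Fluo-4 AM for 45 min at 37 °C in HBSS/20 mM HEPES/2.5 mM probenecid. Compound pretreated 144 s (0.3% DMSO final), then EC20 ACh, then EC80 ACh 86 s later; kinetic fluorescence at 37 °C.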

For data set [2], the target named is T1, Muscarinic acetylcholine receptor M4 (Homo sapiens). Briefly: Positive allosteric modulation of human M4 receptor expressed in CHO-K1 cells coexpressing Gqi5 assessed as potentiation of acetylcholine-mediated calcium mobilization incubated for 144 secs prior to acetylcholine addition by Fluo-4-AM staining relative to acetylcholine. The data set is classed as functional, cell-based. In a few lines: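 hM4-Gqi5 CHO-K1 cells, plated overnight, loaded with Fluo-4 AM (45 min, 37 °C). Compound (0.3% DMSO final) preincubated 144 s, then ACh EC20 added, and EC80 added 86 s later; 1 mM ACh wells for normalization. Calcium read at 37 °C, normalized to baseline and then to maximal ACh response. EC50 from four-parameter logistic fit; three independent determinations in triplicate.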
(Calcium flux is commonly read through the fluorescence of an indicator in the cells.)

Data set [3] deals with T2, Muscarinic acetylcholine receptor M4 (Homo sapiens, UniProt P08173).
T2 sequence (P08173 whole entry): T1 sequence (whole entry)
The data set is described as §1. The class given is functional, cell-based. The essentials:
as §2

A short description of data set [4]: Plasma clearance in rat. The data set is classed as ADME, organism-based.

As for `COc1ccc(C)c2sc(NC(=O)CC3CC3)nc12`, the pEC50 entry in data set [1] is “inactive”.

Consider `COc1ccc(C)c2sc(NC(=O)C3CCCOC3)nc12` (configuration not stated), for which the %max in data set [2] was 44%. For the same molecule, the EC50 in data set [3] was over 10 µM.

As to `COc1ccc(C)c2sc(NC(=O)CC(C)(C)C)nc12`, in data set [1], the pEC50 entry was “inactive”.

Take `CCCCC1CC1C(=O)Nc1nc2c(OC)ccc(C)c2s1` (configuration not stated): the pEC50 entry in data set [1] is “inactive”.

On to `O=C(Nc1nc2cccnc2s1)C1CCC1`, for which, in data set [1], the pEC50 entry is “inactive”.

On to `COc1ccc(C)c2sc(NC(=O)N3CCCCC3)nc12`, for which the pEC50 entry in data set [1] was “inactive”.

For `Cc1cc(OCc2ccncc2)nc2sc(C(=O)NCc3cccc(F)c3F)c(N)c12`, the clearance in data set [4] was over 100 mL/min/kg.

Take `COc1ccc(C)c2sc(NC(=O)C3CCCCO3)nc12` (configuration not stated): the %max in data set [2] was determined as 64.1%. In data set [3], the EC50 was over 10 µM.

For the molecule `COc1ccc(C)c2sc(NC(=O)C3CCCCC3)nc12`, in data set [2], the %max was 43.7%. The EC50 in data set [3] is over 10 µM.

Turning to `COc1ccc(C)c2sc(NC(=O)Nc3ccncc3)nc12`, the pEC50 entry in data set [1] was “inactive”.

Turning to `COc1ccc(C)c2sc(NS(=O)(=O)c3cc(C)ccn3)nc12`, in data set [1], the pEC50 result was “inactive”.

Regarding `COc1ccc(C)c2sc(NS(=O)(=O)c3ccc4occc4c3)nc12`, the pEC50 result in data set [1] is “inactive”.

For `COc1ccc(C)c2sc(NC(=O)C3CC3C)nc12` (configuration not stated), the %max in data set [2] was determined as 66.5%. For the same molecule, the EC50 in data set [3] is over 10 µM.

For the molecule `COc1ccc(C)c2sc(NC(=O)NC3CC3)nc12`, the %max in data set [2] was 39.3%. Further, the EC50 in data set [3] is over 10 µM.

In the case of `COCC(=O)Nc1nc2c(OC)ccc(C)c2s1`, the %max in data set [2] was determined as 43.2%. The EC50 in data set [3] was over 10 µM.

As for `COc1ccc(C)c2sc(NC(=O)c3ccco3)nc12`, the %max in data set [2] came out at 51.8%. The EC50 in data set [3] is 1.35 µM.

On to `COc1ccc(C)c2sc(NC(=O)NC3CCC3)nc12`, for which the pEC50 result in data set [1] is “inactive”.

Take `COc1ccc(C)c2sc(NS(=O)(=O)c3cccc(C)c3)nc12`: the pEC50 result in data set [1] is “inactive”.

With `COc1ccc(C)c2sc(NC(=O)c3ccccn3)nc12`, the pEC50 entry in data set [1] is “inactive”.

As for `COc1ccc(C)c2sc(NC(=O)C3CCC3)nc12`, in data set [2], the %max was 52.2%. Moreover, the EC50 in data set [3] is over 10 µM.

For the molecule `COc1ccc(C)c2sc(NC(=O)CCc3ccccc3)nc12`, the pEC50 entry in data set [1] was “inactive”.

As for `COc1ccc(C)c2sc(NS(=O)(=O)c3cnn(C)c3)nc12`, the pEC50 entry in data set [1] was “inactive”.

As to `O=C(Nc1nc2cccnc2s1)c1cnccn1`, the pEC50 entry in data set [1] is “inactive”.

Regarding `COc1ccc(C)c2sc(NC(=O)C3CC3)nc12`, the %max in data set [2] is 61.5%. In addition, in data set [3], the EC50 was over 10 µM.

Take `COc1ccc(C)c2sc(NC(=O)C3=C(C)OCCO3)nc12`: the pEC50 entry in data set [1] was “inactive”.

For `COc1ccc(C)c2sc(NC(=O)c3ccc(C)cc3)nc12`, the pEC50 entry in data set [1] is “inactive”.

As for `COc1ccc(C)c2sc(NC(=O)c3cc(F)cc(F)c3)nc12`, in data set [1], the pEC50 entry is “inactive”.

Take `COc1ccc(C)c2sc(C(=O)NC3CCCCC3)nc12`: in data set [1], the pEC50 result was “inactive”.

As for `COc1ccc(C)c2sc(NC(C)=O)nc12`, the pEC50 result in data set [1] is “inactive”.

Regarding `COc1ccc(C)c2sc(C(=O)Nc3ccc(C)nc3)nc12`, the pEC50 entry in data set [1] is “inactive”.

As to `COc1ccc(C)c2sc(C(=O)NCc3ccncc3)nc12`, the pEC50 entry in data set [1] was “inactive”.

For the molecule `COc1ccc(CNC(=O)c2sc3nc(C)cc(C)c3c2N)cc1`, the clearance in data set [4] is over 100 mL/min/kg.

For `COc1ccc(C)c2sc(NC(=O)c3cccnc3)nc12`, the %max in data set [2] was 37.6%. The EC50 in data set [3] is 2.34 µM.

On to `CCCC(=O)Nc1nc2c(OC)ccc(C)c2s1`, for which the %max in data set [2] amounted to 52.5%. For the same molecule, in data set [3], the EC50 is over 10 µM.

With `COc1ccc(C)c2sc(NC(=O)NC3CCCC3)nc12`, the %max in data set [2] is 36.5%. Further, the EC50 in data set [3] was 7.08 µM.

`COc1ccc2nc(NC(=O)c3ccncc3)sc2n1`: the pEC50 entry in data set [1] is “inactive”.

With `COc1ccc(C)c2sc(NC(=O)C3CCCC3)nc12`, the %max in data set [2] amounted to 45%. Besides, the EC50 in data set [3] was over 10 µM.

For `COc1ccc(C)c2sc(NS(=O)(=O)c3ccc(C(F)(F)F)cc3)nc12`, in data set [1], the pEC50 entry was “inactive”.

The molecule `Cc1nc2sc(C(=O)NCc3ccncc3)c(N)c2c(C)c1Cl` had a clearance in data set [4] of over 100 mL/min/kg.

For the molecule `COc1ccc(C)c2sc(NC(=O)NCc3ccncc3)nc12`, the pEC50 result in data set [1] is “inactive”.

As to `COc1ccc(C)c2sc(NC(=O)c3cnccn3)nc12`, the %max in data set [2] amounted to 38.2%. Besides, the EC50 in data set [3] was 1.12 µM.

Turning to `COc1ccc(C)c2sc(NC(=O)c3ccc(F)cc3)nc12`, the pEC50 result in data set [1] was “inactive”.

In the case of `COc1ccc(C)c2sc(NS(=O)(=O)c3ccc(F)cc3F)nc12`, the pEC50 entry in data set [1] is “inactive”.

With `COc1ccc(C)c2sc(NS(=O)(=O)c3cccc(Cl)c3)nc12`, the pEC50 entry in data set [1] is “inactive”.

For `COc1ccc(C)c2sc(NC(=O)c3ccc(F)c(F)c3)nc12`, the pEC50 result in data set [1] is “inactive”.

Regarding `COc1cccc2sc(NC(=O)c3ccncc3)nc12`, the %max in data set [2] is 36.5%. In addition, the EC50 in data set [3] is 2.82 µM.

As for `O=C(Nc1nc2cccnc2s1)c1cccnn1`, in data set [1], the pEC50 entry is “inactive”.

In the case of `COc1ccc(C)c2sc(NC(=O)c3ccc(F)cc3F)nc12`, the pEC50 entry in data set [1] is “inactive”.

On to `O=C(Nc1nc2ccccc2s1)C1CCCCO1` (configuration not stated), for which the pEC50 result in data set [1] is “inactive”.

As to `COc1ccc(C)c2sc(C(=O)NC3CC3)nc12`, the %max in data set [2] turned out to be 35.6%. Also, in data set [3], the EC50 is 7.76 µM.

Turning to `COc1ccc(C)c2sc(NC(=O)c3c(F)cccc3F)nc12`, the pEC50 entry in data set [1] is “inactive”.

Regarding `COc1ccc(C)c2sc(NC(=O)C3=COCCO3)nc12`, the %max in data set [2] worked out at 55.7%. Also, in data set [3], the EC50 is 1.82 µM.

`O=C(Nc1nc2cccnc2s1)C1CCCC1`: the pEC50 entry in data set [1] was “inactive”.

Consider `COc1ccc(C)c2sc(NC(=O)N3CCCC3)nc12`, for which the %max in data set [2] is 43.5%. In addition, in data set [3], the EC50 is over 10 µM.

What is called EC50 is the concentration giving half of the maximal effect. Usually clearance stands for a measure of how efficiently the substance is removed, as volume per time. A low value points to inefficient removal.
